≈ marks a conversion by molar mass, not a printed value.

The target of series [1] is Endothelin receptor, ET-A/ET-B (Homo sapiens) (UniProt P24530+P25101). As to the kind of experiment: Compound was evaluated for the selectivity of ET-A receptors (ET-B IC50/ ET-A IC50). Type of series: protein assay.
Series [2] concerns the target T1, Endothelin-1 receptor (Homo sapiens) (UniProt P25101).
T1 sequence (whole entry): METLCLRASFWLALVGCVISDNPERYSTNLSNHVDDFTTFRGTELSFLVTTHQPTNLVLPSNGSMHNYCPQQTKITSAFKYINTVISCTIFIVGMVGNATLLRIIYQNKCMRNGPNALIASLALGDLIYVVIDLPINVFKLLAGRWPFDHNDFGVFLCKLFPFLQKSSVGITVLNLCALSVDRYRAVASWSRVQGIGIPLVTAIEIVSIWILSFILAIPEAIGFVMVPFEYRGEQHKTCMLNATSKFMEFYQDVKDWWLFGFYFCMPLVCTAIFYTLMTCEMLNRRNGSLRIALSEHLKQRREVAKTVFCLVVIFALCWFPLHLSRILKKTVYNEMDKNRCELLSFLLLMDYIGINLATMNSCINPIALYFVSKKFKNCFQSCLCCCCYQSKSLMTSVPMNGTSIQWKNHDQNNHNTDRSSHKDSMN
As to the kind of experiment: Competitive binding to Endothelin A receptor by displacement of [125I]ET1 (Relative IC50 was calculated as IC50 of compound/IC50 of TBC11251).

Series [3] has as its system Rattus norvegicus. As to the kind of experiment: Compound was evaluated for the biological half-life when administered orally in Acute Pulmonary Hypertension Rat Model; NM=Not measurable (T1/2 h). The class given is ADME, organism-based. The conditions noted are these: in vivo, po. A digest of the protocol: (§1)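 Adult Harlan Sprague–Dawley rats received 50 mg/kg by gavage in 0.5% high-viscosity carboxymethyl cellulose (5 mL/kg). Serial 200 μL tail-vein blood samples were taken at selected times into heparin-coated tubes. Red cells were removed by centrifugation and plasma stored at −80 °C. Plasma proteins were precipitated with acetonitrile before HPLC analysis; serum half-life was derived from these samples.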

In series [4] the test system is Rattus norvegicus. Put plainly: Compound was evaluated for the effective oral dose in Acute Pulmonary Hypertension Rat Model after administering 2 hours prior to experiment. Type of series: functional. The gist of the method:
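Rat model of acute hypoxia-induced pulmonary hypertension. Compound given orally 2 h before hypoxia. Reported value is the lowest tested dose giving 90–100% inhibition of mean pulmonary arterial pressure; mean systemic arterial pressure and heart rate were also monitored. Some entries give % inhibition at 5 mg/kg.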

Series [5] is described as follows: Compound was evaluated for the aqueous solubility (AS) in mg/mL (Measured in 0.2 M phosphate buffer of pH 7.4). Type of series: physicochemical. Conditions: read-out: AS. A digest of the protocol: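 Solubility measured in 0.2 M phosphate buffer, pH 7.4. Where a preformed sodium salt was used, it was measured in saline (9 mg/mL).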
Series [6] is described as follows: Compound was evaluated for the biological half-life when administered orally in Acute Pulmonary Hypertension Rat Model. Type of series: ADME, organism-based. The conditions noted are these: in vivo, po. The gist of the method:
as §1

Endothelin receptor, ET-A/ET-B (Homo sapiens), sequence (P24530 whole entry, looked up, one chain of several): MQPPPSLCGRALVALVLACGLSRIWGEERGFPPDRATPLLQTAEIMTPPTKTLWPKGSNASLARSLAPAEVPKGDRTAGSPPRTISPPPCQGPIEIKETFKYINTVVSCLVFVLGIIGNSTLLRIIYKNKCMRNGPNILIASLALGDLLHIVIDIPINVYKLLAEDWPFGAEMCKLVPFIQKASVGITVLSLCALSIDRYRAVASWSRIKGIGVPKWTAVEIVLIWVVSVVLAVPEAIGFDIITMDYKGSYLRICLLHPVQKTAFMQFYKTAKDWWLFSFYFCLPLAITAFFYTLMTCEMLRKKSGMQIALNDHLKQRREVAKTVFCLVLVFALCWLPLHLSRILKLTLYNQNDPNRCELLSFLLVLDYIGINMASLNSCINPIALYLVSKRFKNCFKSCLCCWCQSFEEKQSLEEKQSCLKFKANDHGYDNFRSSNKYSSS

For `COC(=O)Oc1c(C)cc(C)c(NC(=O)c2sccc2S(=O)(=O)Nc2onc(C)c2Cl)c1C`, the Selectivity in series [1] was 22200. The Relative ET-A IC50 in series [2] is 0.05. For the same molecule, the T1/2 result with Rattus norvegicus [3] is recorded as “Not Active”.

In series [1], `Cc1cc(C)c(NC(=O)c2sccc2S(=O)(=O)Nc2onc(C)c2Cl)c(C)c1O` had a Selectivity of 10900. In addition, the Relative ET-A IC50 in series [2] is 0.11. Also, in the series on Rattus norvegicus [4], the Effective dose worked out at 5 mg/kg. For the same molecule, the solubility in series [5] came out at 83 mg/mL (≈ 182 mM). Moreover, the half-life in series [6] was 438 min.

As to `Cc1cc(C)c(OC(N)=O)c(C)c1NC(=O)c1sccc1S(=O)(=O)Nc1onc(C)c1Cl`, in series [1], the Selectivity was 6700. In series [2], the Relative ET-A IC50 is 0.34. Further, the T1/2 entry in the series on Rattus norvegicus [3] was “Not Active”.

Values taken from ChEMBL document CHEMBL1132155, “Endothelin antagonists: substituted mesitylcarboxamides with high potency and selectivity for ET(A) receptors” (J Med Chem, 1999).
